Calls of active or inactive are those of the source. No cut-off for these calls is given here.
Tests used:
[1] = molecular target: T1, DNA topoisomerase (Bos taurus) (UniProt A0JN73); assay: Inhibition calf thymus topoisomerase 1 cleavage activity assessed as increase in nicked pBR322 DNA formation after 40 mins by gel electrophoresis
T1 sequence (whole entry): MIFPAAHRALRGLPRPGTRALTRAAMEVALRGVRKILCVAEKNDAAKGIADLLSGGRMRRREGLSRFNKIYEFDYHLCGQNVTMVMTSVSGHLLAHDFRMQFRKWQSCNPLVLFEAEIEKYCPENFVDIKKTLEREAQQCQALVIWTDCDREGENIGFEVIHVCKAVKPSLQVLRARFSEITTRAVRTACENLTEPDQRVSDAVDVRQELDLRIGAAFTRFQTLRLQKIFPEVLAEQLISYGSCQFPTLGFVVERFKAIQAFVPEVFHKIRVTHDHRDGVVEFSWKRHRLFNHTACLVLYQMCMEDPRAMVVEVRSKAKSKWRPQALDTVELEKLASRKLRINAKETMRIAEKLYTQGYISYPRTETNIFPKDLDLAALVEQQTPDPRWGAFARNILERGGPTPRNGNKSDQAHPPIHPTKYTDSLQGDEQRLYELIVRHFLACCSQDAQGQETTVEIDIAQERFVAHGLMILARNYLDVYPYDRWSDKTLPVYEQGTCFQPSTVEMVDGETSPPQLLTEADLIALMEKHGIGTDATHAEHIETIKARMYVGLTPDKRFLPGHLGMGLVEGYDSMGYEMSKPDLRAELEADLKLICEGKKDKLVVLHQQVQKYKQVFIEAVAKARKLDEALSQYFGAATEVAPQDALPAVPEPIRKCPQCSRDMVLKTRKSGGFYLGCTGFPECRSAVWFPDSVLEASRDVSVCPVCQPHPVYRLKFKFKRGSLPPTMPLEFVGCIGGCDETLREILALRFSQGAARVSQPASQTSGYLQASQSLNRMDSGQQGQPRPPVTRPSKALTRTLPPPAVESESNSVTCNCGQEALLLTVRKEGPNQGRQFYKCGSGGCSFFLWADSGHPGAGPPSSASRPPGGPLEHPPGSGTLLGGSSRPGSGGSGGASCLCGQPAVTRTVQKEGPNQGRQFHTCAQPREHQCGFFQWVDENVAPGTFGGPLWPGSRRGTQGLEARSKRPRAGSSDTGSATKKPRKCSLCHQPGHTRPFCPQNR

[2] = test system: Nucleic Acid; assay: Binding affinity to salmon sperm DNA assessed as DNA intercalation by circular dichroism; assay type: nucleic-acid assay; details: Salmonidae
How it was run: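 CD spectra recorded in 50 mM Tris-HCl pH 8.0 with 100 mM KCl, 1 mM MgCl2 and salmon sperm DNA (25 µg/mL), inhibitor at 0, 10, 30 and 50 µM; spectral change obtained by subtracting the CD of reagent alone from the CD of DNA plus reagent.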

| SMILES | Activity [1] | Activity [2] |
| --- | --- | --- |
| O=C1Oc2cc(O)ccc2/C1=C\c1ccc(O)cc1 | inactive | inactive |
| COc1cccc2c1C(=O)c1c(O)c3c(c(O)c1C2=O)C[C@@](O)(C(=O)CO)C[C@@H]3O[C@H]1C[C@H](N)[C@H](O)[C@H](C)O1 | – | Active |
| CC[C@@]1(O)C(=O)OCc2c1cc1n(c2=O)Cc2cc3ccccc3nc2-1 | Active | inactive |
